Most compounds without a hit are left out; they make up all but 3.8% or so of the library.
HSF-1 act – HSF-1 activators, primary screen, NIH3T3-HGL cells, MG132 stress, luminescence, single point. NIH3T3-HGL HSF-1 luciferase reporter, 8 h; 100% = twice DMSO control signal. activation, % at 9 µM. actives 1.7% (n = 300,000). AID 504408, 2011;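 active = mean replicate activation of at least 50% with a set share of replicates each reaching 50%; inconclusive = only one of those two conditions met; inactive = mean below 50% and too few replicates reaching it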;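 also: 0% = median of the neutral control wells and 100% = twice that signal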
HSF1 inh – HSF1 inhibitors in luciferase reporter cells, primary screen, cell-based, NIH3T3, luminescence | NIH3T3-HGL HSE-luciferase, MG132-induced, luminescence 8 h; stronger effect = lower value | activity change, negative = inhibition, % at 7.5 µM (by protocol) | AID 2098, 2009 | actives 0.77% (n = 300,000);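 active = more than half of replicate wells show activity change below -50%, luminescence cut by over half; inconclusive = some wells, but at most half, below -50%; inactive = no replicate well below -50%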;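 also: luciferase reports HSF-1 transcriptional activity via heat shock element; 0% = median of DMSO wells and -100% = zero luminescence signal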
HSP90 inh – HSP90 inhibitors, primary screen, cell lysate, luminescence; Rabbit reticulocyte lysate, luciferase refolding luminescence, 3 h; AID 1789, 2009; inhibition, % at 5.6 µM; actives 0.91% (n = 290,000); Heat shock protein HSP 90 (rabbit reticulocyte lysate; luciferase refolding);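 active = inhibition above the screen-wide mean plus 3 SD, computed separately per campaign, cut at about 16% in these data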;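 also: 0% = DMSO wells and 100% = 60 µM geldanamycin wells; inhibitors lower the luminescence because luciferase stays unfolded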
Lipid droplet – inhibitors of hepatocyte lipid droplet formation, primary screen, imaging, high-throughput imaging, BODIPY stain; inhibition, % at 6.5 µM; AID 1656, 2009; actives 0.4% (n = 240,000); AML12 mouse hepatocytes, oleate lipid droplets;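 active = lipid droplet intensity inhibited by at least 50%, with more than 500 cells counted; inconclusive = wells with under 300 cells, treated as cytotoxic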
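Technique: fluorescence imaging, 20x objective, two fields per well / Assay system: AML12 hepatocytes (mouse) / Measure: % inhibition of lipid droplet signal / Doses: 6.5 µM single-point dosing / Incubation: overnight exposure / Reagent: 100 µM oleic acid challenge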
NS3 helicase inh – inhibitors of HCV NS3 helicase, primary screen, biochemical, Cy5 molecular beacon fluorescence; Hepatitis C virus NS3 helicase; NS3 helicase DNA unwinding; inhibition, % at 10.9 µM; actives 0.56% (n = 290,000); AID 1800, 2009;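 active = inhibition above the mean of all tested compounds plus 3 SD, set per campaign, cut at about 35% in these data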;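 also: 0% = DMSO wells and 100% = thioflavine S control wells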
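Control set: DMSO versus 110 µM thioflavine S; Material: NS3 helicase fragment of HCV; Measured by: Cy5 fluorescence at 0 and 60 min, beacon hairpin quenching; Read-out basis: percent inhibition from t60/t0 fluorescence ratio; Times: reaction time 60 min, 25 °C; Repeats: single replicate; Compound dosing: single dose, 10.9 µM nominal final, DMSO 0.8% final.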
* marks the source's active call; other numbers are inactive results; ? = inconclusive; . = not tested or not shown.

SMILES	HSF-1 act	HSF1 inh	HSP90 inh	Lipid droplet	NS3 helicase inh
Nc1nc2nn(-c3ccccc3)nc2c(=O)[nH]1	55*	21	3	30	1
CC(Cc1ccccc1)C(=O)Nc1ccccc1 (stereo not drawn)	-71	-65*	4	-2	1
Cc1ccc(S(=O)(=O)CC(=O)N(CCCN2CCOCC2)c2nc3c(F)cccc3s2)cc1	13	6	.	.	.
O=C1N/C(=C\c2ccccc2)c2ccccc21	14	9	2	10	10
Cc1ccc(NC(=O)CNC(=O)c2ccco2)nc1	5	2	1	-4	-2
CC(C)OC(=O)CNc1n[nH]c(=S)[nH]c1=O	35	1	17*	-44	7
COc1cc(/C=C/c2ccc3cccc(O)c3n2)cc(Cl)c1OC	72*	68	-3	-1	-9
CN(C)c1ccc(NC(=O)CCN2CCN(c3ccccn3)CC2)cc1	-42	-23	-6	2	12
O=C(c1ccc(Cn2cc(Cl)cn2)o1)N1CCN(Cc2ccc3c(c2)OCO3)CC1	5	1	2	.	-16
COc1cccc(-c2c(C(=O)N/N=C/c3ccc(C)s3)nnn2-c2nonc2N)c1	-89	-87*	-3	29	1
CCOC(=O)N1CCC(NC(=O)c2cccs2)CC1	67*	25	0	-1	0
CCS(=O)(=O)Nc1ccc(C2=NN(C(=S)Nc3ccccc3)C(c3ccco3)C2)cc1 (stereo not drawn)	3	-2	2	-42	31
CCOc1ccc(OCCC(=O)OCC(=O)Nc2cc(OCC)c(N3CCOCC3)cc2OCC)cc1	111*	85	.	.	.
CCOC(=O)c1c(/N=C/C2=C(O)CCCC2=O)sc2c1CCCC2	-23	-14	1	6	11
COc1ccc(NC(=O)c2cc(S(=O)(=O)N3CCOCC3)cn2C)cc1Cl	2	1	-1	-7	-4
CCOc1ccc(CN(C)C(=O)CNC(=O)C2CCCCC2)cc1	14	0	2	12	-2
CCc1ccccc1-n1c(SCC(=O)Nc2ccc3c(c2)OCCO3)nc2[nH]ncc2c1=O	-75	-68*	7	.	-5
O=C(O)c1cccc(N/N=C/c2cccs2)c1	-62	-58*	52*	13	12
CCOC(=O)C1CCCN(C(=O)Cn2nc(C)c3c(C)n(-c4ccccc4)nc3c2=O)C1 (stereo not drawn)	-14	3	1	-12	4
C/C(=N\NC(=O)c1ccc(F)cc1)c1ccc(N2CCOCC2)cc1	4	-1	4	-2	7
C=CCc1cc(C=O)cc(OCC)c1O	-8	-8	0	3	-7
CCOC(=O)C1=NN(c2ccc(C)cc2)C2(S1)SC(C(C)=O)=C(C)N2c1ccccc1 (stereo not drawn)	62*	22	-4	.	-13
CSCCC(NS(=O)(=O)c1ccc(C)cc1)C(=O)NC1CCCCCC1 (stereo not drawn)	24	5	.	.	.
CC(=O)OCCCNc1cc(Sc2nc3ccccc3s2)c2nonc2c1[N+](=O)[O-]	-77	-79*	-1	-4	0
CCN(C(=O)COC(=O)Cc1c[nH]c2ccccc12)c1c(N)n(Cc2ccccc2)c(=O)[nH]c1=O	5	-2	.	.	.
SMILES	HSF-1 act	HSF1 inh	HSP90 inh	Lipid droplet	NS3 helicase inh
CCn1c(-c2ccc(F)cc2)cnc1SCC(=O)N1CCc2ccccc21	70*	41	-3	1	-6
O=C(CCC(F)(F)F)N1CCCC(N2CCN(c3cccc(Cl)c3)CC2)C1 (stereo not drawn)	4	-1	4	.	14
Cc1c(C(=S)Nc2ccccc2)cnn1-c1ccccc1	62*	21	-5	.	-1
Clc1cccc(N/N=C(\Cc2nc3ccccc3[nH]2)c2ccccc2)c1	70*	19	0	-40	-10
COc1ccc(Oc2nc(C)nc3c2oc2ccccc23)cc1	9	3	4	.	-3
COc1ccc(-c2cc(C(F)(F)F)nc(N)n2)cc1	-2	2	1	12	4
Cc1noc(/C=C/Nc2ccc(F)cc2F)c1[N+](=O)[O-]	42	13	0	4	3
CCCC1(C(=O)OC)NC(c2ccc(OC)c(OC)c2)C2C(=O)N(c3ccc4c(c3)OCO4)C(=O)C21 (stereo not drawn)	-5	3	0	-1	-2
O=C(CCCc1ccccc1)N1CCc2ccccc21	59*	30	5	0	-17
CCOc1cc(N2CCOCC2)c(OCC)cc1NC(=O)c1cccc(N(C)C)c1	-60	-51*	-1	6	-8
FC(F)(F)c1nnc(-c2ccccc2)nc1Sc1ccccc1	260*	261	3	.	10
COC(=O)c1nnn(CC(=O)NC(=O)Nc2cccc(Cl)c2C)c1C(=O)OC	19	18	0	0	10
c1ccc(-c2noc(-c3ccc4c(c3)OCO4)n2)nc1	-48	-42	41*	-3	-3
CCOC(=O)C1=NN(C(=O)COc2ccccc2)C(O)(c2ccc(Br)cc2)C1 (stereo not drawn)	290*	212	-8	-19	-1
Cc1ccc(CCNC(=O)C2CCN(S(=O)(=O)N3CCOCC3)CC2)cc1	1	3	-2	7	0
O=C(Nc1ccc2c(c1)OCCO2)c1cccc(Br)c1	57*	22	2	2	-14
Fc1ccc(-c2cn3cc(C(F)(F)F)cc(Cl)c3n2)cc1	83*	43	0	.	-1
CCCCCCCNC(=O)c1cc(-c2ccncc2)nc2ccccc12	68*	43	1	7	-11
Cc1ccc(S(=O)(=O)Nc2cccc3ncccc23)s1	108*	132	-1	.	2
Cc1cc(NC(=O)OC2CCCCC2)ccc1[N+](=O)[O-]	71*	34	2	2	3
N/C(=N\c1nc2c(c(=O)[nH]1)CCC2)Nc1ccccc1C(F)(F)F	56*	18	1	.	2
CCCN1CCN(CCCNC(=S)Nc2ccc3nc(N4CCN(CC)CC4)cc(C)c3c2)CC1	1	0	1	18	15
O=C(NCc1ccncc1)c1ccc(Cl)c(S(=O)(=O)N2CCOCC2)c1	-81	-76*	0	.	-3
CC1(C)CC(=O)c2cnc(N3CCN(c4ccccc4)CC3)nc2C1	8	-7	-2	.	5

Bioassay records (PubChem BioAssay)
